Results reported in ChEMBL document CHEMBL3877298, “Discovery of benzimidazole derivatives as modulators of mitochondrial function: A potential treatment for Alzheimer's disease” (Eur J Med Chem, 2017).

Columns and labels:
[1] = Auc (0 to infinity) in Sprague-Dawley rat at 10 mg/kg, iv by LC-MS/MS analysis; type: ADME, organism-based; set-up: dose 10 mg/kg, time infinity, route intravenous; settings: in vivo
Outline: (§1)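 Male SD rats, 8 weeks old, given 10 mg/kg intravenously (n = 4). Plasma mixed with carbamazepine internal standard in acetonitrile, vortexed, centrifuged at 10,000×g, and the supernatant analysed by LC-MS/MS. Parameters reported as mean ± SD.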

CYP2C9 = CYP2C9 (Homo sapiens, UniProt P11712); test: Inhibition of recombinant human CYP2C9 expressed in baculosomes coexpressing rabbit NADPH-P450 reudctase assessed as residual activity at 10 uM preincubated for 5 mins followed by substrate and NADP+ addition measured after 20 mins by fluorescence assay relative to control; type: ADME; settings: read-out: Activity
CYP2C9, sequence (P11712 whole entry): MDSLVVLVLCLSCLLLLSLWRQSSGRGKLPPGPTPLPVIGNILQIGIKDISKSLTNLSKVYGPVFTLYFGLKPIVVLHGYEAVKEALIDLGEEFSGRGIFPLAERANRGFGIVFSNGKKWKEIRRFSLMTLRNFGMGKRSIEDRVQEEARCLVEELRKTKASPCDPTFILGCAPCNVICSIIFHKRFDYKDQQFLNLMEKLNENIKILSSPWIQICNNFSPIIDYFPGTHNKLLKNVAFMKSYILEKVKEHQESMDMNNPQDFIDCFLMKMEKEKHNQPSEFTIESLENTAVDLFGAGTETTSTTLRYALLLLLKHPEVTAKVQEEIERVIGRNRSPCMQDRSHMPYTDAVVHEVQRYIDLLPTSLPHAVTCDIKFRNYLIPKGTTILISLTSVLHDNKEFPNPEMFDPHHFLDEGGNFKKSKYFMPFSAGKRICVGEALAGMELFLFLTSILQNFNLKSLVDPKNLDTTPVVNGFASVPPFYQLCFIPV
Outline: (§2)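 Vivid CYP450 kit: recombinant human CYP isozyme in Baculosomes with rabbit NADPH-P450 reductase, plus regeneration system (3.3 mM glucose-6-phosphate, 0.3 U/mL G6PDH in 100 mM potassium phosphate, pH 8.0). Mixture preincubated with sample for 5 min at 37 °C. Vivid substrate and 0.1 mM NADP+ were then added, and remaining activity read by fluorescence after 20 min.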

[2] = AUClast in Sprague-Dawley rat at 10 mg/kg, po by LC-MS/MS analysis; type: ADME, organism-based; set-up: dose 10 mg/kg, route oral, time 0 - last; settings: in vivo
Outline: (§3)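 Male SD rats, 8 weeks old, acclimatised at least 1 week; compound dissolved at 10 mg/2 mL in N-methyl-2-pyrrolidone/Tween80/water (1:2:7) by 5 min sonication, given 10 mg/kg by oral gavage at 2 mL/kg (n = 5). Heart-puncture blood drawn at 30 min and 3 h, plasma spun and stored at -70 °C. Samples mixed with carbamazepine internal standard in acetonitrile and assayed by LC-MS/MS.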

[3] = molecular target: Translocator protein (Mus musculus) (UniProt P50637); test: Inhibition of TSPO in mouse HT22 cells assessed as inhibition of amyloid beta (1 to 42)-induced ROS generation at 5 uM after 6 hrs by DCFDA staining based fluorescence assay relative to control; type: cell-based; settings: HT-22
Translocator protein (Mus musculus), sequence (P50637 whole entry, looked up): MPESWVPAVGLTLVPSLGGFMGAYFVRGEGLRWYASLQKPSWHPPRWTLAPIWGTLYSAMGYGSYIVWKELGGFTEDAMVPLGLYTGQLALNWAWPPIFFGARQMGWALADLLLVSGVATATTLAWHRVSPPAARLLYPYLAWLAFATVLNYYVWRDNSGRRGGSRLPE

[4] = Terminal half life in Sprague-Dawley rat at 10 mg/kg, po by LC-MS/MS analysis; type: ADME, organism-based; settings: in vivo, read-out: beta t1/2; outline: as §3
CYP1A2 = molecular target: T1, CYP1A2 (Homo sapiens, UniProt P05177); test: Inhibition of recombinant human CYP1A2 expressed in baculosomes coexpressing rabbit NADPH-P450 reudctase assessed as residual activity at 10 uM preincubated for 5 mins followed by substrate and NADP+ addition measured after 20 mins by fluorescence assay relative to control; type: ADME; settings: read-out: Activity; outline: as §2
T1 sequence (P05177 whole entry): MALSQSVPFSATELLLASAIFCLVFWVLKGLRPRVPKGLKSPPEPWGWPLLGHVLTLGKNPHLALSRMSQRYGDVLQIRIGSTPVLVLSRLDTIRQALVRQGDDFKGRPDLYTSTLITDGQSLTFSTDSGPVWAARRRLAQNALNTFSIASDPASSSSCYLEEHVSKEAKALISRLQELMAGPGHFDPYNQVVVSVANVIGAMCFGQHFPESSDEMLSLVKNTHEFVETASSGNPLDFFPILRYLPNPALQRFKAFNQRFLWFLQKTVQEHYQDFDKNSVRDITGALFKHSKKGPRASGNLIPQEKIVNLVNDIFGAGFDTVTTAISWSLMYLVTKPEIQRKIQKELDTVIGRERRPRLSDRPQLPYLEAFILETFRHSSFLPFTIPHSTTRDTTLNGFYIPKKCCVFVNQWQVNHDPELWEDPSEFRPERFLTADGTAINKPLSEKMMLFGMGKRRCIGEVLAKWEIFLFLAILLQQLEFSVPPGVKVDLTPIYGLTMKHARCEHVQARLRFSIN

[5] = molecular target: Translocator protein (Mus musculus) (UniProt P50637); test: Inhibition of TSPO in mouse HT22 cells assessed as inhibition of amyloid beta (1 to 42)-induced toxicity at 5 uM after 24 hrs by MTT assay relative to control; type: cell-based; settings: HT-22
Outline: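 HT22 cells at 5000 per well were treated with compound (5 µM), with or without Aβ1-42 (5 µM), for 24 h at 37 °C. MTT was added for 2 h, then solubilising solution (10% Triton X-100 in isopropanol with 0.1 M HCl) for 2 h more. Absorbance read at 560 nm; % inhibition normalised to vehicle, and viability taken from compound-only wells.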

[6] = MRT in Sprague-Dawley rat at 10 mg/kg, iv by LC-MS/MS analysis; type: ADME, organism-based; settings: in vivo; outline: as §1
[7] = Volume of distribution at steady state in Sprague-Dawley rat at 10 mg/kg, iv by LC-MS/MS analysis; type: ADME, organism-based; settings: in vivo, read-out: Vdss; outline: as §1
[8] = AUClast in Sprague-Dawley rat at 10 mg/kg, iv by LC-MS/MS analysis; type: ADME, organism-based; set-up: dose 10 mg/kg, route intravenous, time 0 - last; settings: in vivo; outline: as §1
[9] = Cytotoxicity against mouse HT22 cells assessed as cell viability at 5 uM after 24 hrs by MTT assay relative to control; type: toxicity, HT-22; settings: read-out: Activity
Outline: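 MTT was added for 2 h, then solubilising solution (10% Triton X-100 in isopropanol with 0.1 M HCl) for 2 h more. Absorbance read at 560 nm; % inhibition normalised to vehicle, and viability taken from compound-only wells.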

Mus musculus = test: Cognition enhancing effect in ICR mouse model of acute Alzheimer's disease assessed as reversal of amyloid beta (1 to 42)-induced cognitive deficit by measuring spatial working memory at 30 mg/kg, ip daily for 6 days measured on day 7 by Y maze spontaneous alteration test relative to control; type: functional
Outline: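 Male ICR mice (6 weeks, 30–33 g) received Aβ1-42 500 pmol ICV in 10% DMSO/PBS. Compound in 20% cyclodextrin was given at 30 mg/kg daily for 6 days (n = 7 per group). One day later, each mouse explored a three-arm Y-maze for 8 min, and the sequence of arm entries was used to calculate % spontaneous alternation.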

[10] = Ratio of drug level in brain to plasma in Sprague-Dawley rat at 10 mg/kg, iv at 2 hrs post dose by LC-MS/MS analysis; type: ADME, organism-based; settings: brain and plasma, read-out: BPR
Outline: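 After intravenous dosing at 10 mg/kg in male SD rats, brain and plasma were sampled at 2 h. Each was mixed with carbamazepine internal standard in acetonitrile and analysed by LC-MS/MS.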

[11] = molecular target: Translocator protein (Mus musculus) (UniProt P50637); test: Inhibition of TSPO in mouse HT22 cells assessed as protection against amyloid beta (1 to 42)-induced mitochondrial membrane potential loss by measuring recovery of mitochondrial membrane potential at 5 uM preincubated for 10 mins followed by amyloid beta (1 to 42) addition measured every 1 hr for 3 hrs by JC1 staining based fluorescence assay relative to control; type: cell-based; set-up: scale not given: the % may be the effect or the level left; settings: HT-22
Outline: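 HT22 cells at 30,000 per well were loaded with 7.5 µM JC-1 in phenol red-free Opti-MEM for 1 h 15 min at 37 °C, then washed. Cells were treated with compound (5 µM) and Aβ1-42 (5 µM); vehicle wells received DMSO. Green (485/535) and red (560/595) fluorescence were read hourly for 3 h. Recovery was normalised between Aβ-damaged (0%) and normal (100%) ratio.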

[12] = Oral bioavailability in Sprague-Dawley rat at 10 mg/kg by LC-MS/MS analysis; type: ADME, organism-based; settings: in vivo; outline: as §3
CYP2C19 = CYP2C19 (Homo sapiens, UniProt P33261); test: Inhibition of recombinant human CYP2C19 expressed in baculosomes coexpressing rabbit NADPH-P450 reudctase assessed as residual activity at 10 uM preincubated for 5 mins followed by substrate and NADP+ addition measured after 20 mins by fluorescence assay relative to control; type: ADME; settings: read-out: Activity; outline: as §2
CYP2C19, sequence (P33261 whole entry): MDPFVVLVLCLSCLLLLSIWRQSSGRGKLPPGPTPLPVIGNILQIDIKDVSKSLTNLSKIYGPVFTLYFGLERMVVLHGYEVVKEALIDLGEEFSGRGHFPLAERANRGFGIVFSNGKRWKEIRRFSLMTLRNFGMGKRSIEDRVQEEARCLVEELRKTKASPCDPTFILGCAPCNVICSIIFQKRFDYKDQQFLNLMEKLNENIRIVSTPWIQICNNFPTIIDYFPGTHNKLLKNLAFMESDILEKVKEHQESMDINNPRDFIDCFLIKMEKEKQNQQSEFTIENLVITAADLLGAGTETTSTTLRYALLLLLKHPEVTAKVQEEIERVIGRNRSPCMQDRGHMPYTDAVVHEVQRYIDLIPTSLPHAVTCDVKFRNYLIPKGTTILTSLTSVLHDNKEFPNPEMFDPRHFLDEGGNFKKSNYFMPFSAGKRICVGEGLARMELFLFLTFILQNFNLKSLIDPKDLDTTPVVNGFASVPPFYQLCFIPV

[13] = Drug excretion in Sprague-Dawley rat at 10 mg/kg, iv by LC-MS/MS analysis; type: ADME, organism-based; settings: in vivo, read-out: Drug excretion

`Cc1ccc(C(C)C)cc1NC(=O)Cn1c(Cc2c(Cl)cccc2Cl)nc2ccccc21` showed an AUC(0-inf) [1] of 1850 ng·h/mL, an activity at 20 min, 10 µM (CYP2C9) of 54.7% and an AUC(0-t) [2] of 128 ng·h/mL. It also gave an inhibition [3] of 85%, a half-life [4] of 1.49 h and an activity at 20 min, 10 µM (CYP1A2) of 108%. It also gave an inhibition [5] of 30%, an MRT [6] of 1.12 h and a Vd [7] of 6.21 L/kg. It also gave an AUC(0-t) [8] of 1750 ng·h/mL, a viability at 24 h, 5 µM [9] of 88 to 109% and an Activity (Mus musculus) of 72%. The Kp at 2 h [10] was 2.88, the Activity [11] was 74% and the bioavailability [12] was 3.7%. The activity at 20 min, 10 µM (CYP2C19) was 57.3% and the dose excreted [13] was 0.03%.
